Laboratory results as given in paper PMC8553955 (Plant Communications, 2021).

Legend:
[1] = test system: PrKAI2d3; assay: Thermostability of PrKAI2d3 by nanoDSF; format: binding, Phelipanche ramosa; conditions: PrKAI2d3 at 10 μM, ligands at 100 μM
Outline: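 Protein at about 10 μM in PBS (100 mM phosphate pH 6.8, 150 mM NaCl) was mixed with ligand or no ligand. Intrinsic fluorescence (350/330 nm ratio) was recorded over a 1°C/min temperature ramp at 55% excitation. Apparent Tm was taken from the first derivative of the ratio curve.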

[2] = test system: A. thaliana htl-3/p35S::GFP-PrKAI2d3 seeds; assay: Arabidopsis germination assay, htl-3 complemented with PrKAI2d3; format: in vivo, Arabidopsis thaliana; conditions: Arabidopsis Col-0, htl-3 and the three p35S::GFP-PrKAI2d3 complemented lines; data not shown
Outline: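 After-ripened (≥6 weeks), surface-sterilized seeds were suspended in 1 mM HEPES pH 7.5 at 10 mg/mL and dispensed at about 20–25 seeds per well. Stimulant (GR24 isomers) or DMSO control was added. Plates were incubated either 5 days at 25°C in darkness or, for thermo-inhibition, 7 days at 32–34°C under constant light (10 μmol m−2 s−1). Germination was scored as radicle protrusion. Groups were compared by Kruskal–Wallis.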

[3] = test system: Phelipanche ramosa seeds; assay: Germination stimulation activity assay on P. ramosa seeds; conditions: in vivo
[4] = test system: PrKAI2d3; assay: Enzymatic assays with profluorescent probes and p-nitrophenyl acetate; format: biochemical, Phelipanche ramosa
[5] = test system: Phelipanche ramosa seeds; assay: Inhibition of P. ramosa germination stimulation induced by GR24 or 2-PEITC; format: in vivo
Outline: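 Seeds from a genetic-group-1 population were surface-sterilized and conditioned in darkness at 21°C. Germination was stimulated with 10 nM (±)-GR24 or 100 nM 2-PEITC in the presence of test compound. Maximum inhibition and IC50 were derived from the response.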

[6] = test system: rice (Oryza sativa); conditions: high concentration (50 μM); ref Nakamura et al., 2013; cited from earlier work
[7] = test system: pea (Pisum sativum) shoot branching; assay: Pea shoot branching assay; format: in vivo; conditions: direct injection in the stem, 100 μM, rms1-10
[8] = test system: Striga hermonthica seeds; assay: Germination stimulation activity assay on S. hermonthica seeds; format: in vivo
Outline: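 Surface-sterilized seeds were conditioned in darkness at 30°C. Compounds were dissolved at 10 mM in DMSO, serially diluted in water/DMSO 9:1, and applied at 10−13 to 10−6 M (final water/DMSO 99:1). Controls were 1% DMSO (negative) and 1 μM (±)-GR24 (positive). Germination was expressed relative to the positive control in each assay, with at least three repeats. EC50 came from a four-parameter logistic fit.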

[9] = test system: A. thaliana htl-3/ShHTL7 seeds; assay: Arabidopsis germination assay, htl-3 expressing ShHTL7; format: in vivo

S=C=NCCc1ccccc1 [2-PEITC, phenethyl isothiocyanate]
apparent melting temperature (Tm) [1]: 45.1 °C | sensitivity of germination in words [2]: insensitive | Seeds of P. ramosa fold less sensitive than to (±)-GR24 [3]: approximately 10 000 fold

CC(=O)Oc1ccc([N+](=O)[O-])cc1 [p-NPA, para-nitrophenyl acetate]
PrKAI2d3 hydrolase activity with generic substrate, in words [4]: no hydrolytic activity was detected

CC1=CC(=O)CC(C)(C)[C@@]1(O)/C=C/C(C)=C\C(=O)O [ABA, abscisic acid]
IC50 ([5]; 2-PEITC (100 nM)): 34 nM | IC50 ([5]; GR24 (10 nM)): 100 nM

CC1=CC(O)OC1=O [D-OH, 4-Hydroxy-2-methylbut-2-en-4-olide]
bioactivity in rice, in words [6]: bioactive | effect on branching control in pea, in words [7]: no effect on branching control | EC50 [8]: 1200 nM | EC50 [9]: 3100 nM
